For assay [1], the target named is Stromal interaction molecule 1 & 2/Calcium release-activated calcium channel protein 1 (Mus musculus) (UniProt Q8BWG9+P70302+P83093). The assay is described as follows: Modulation of STIM1/STIM2/Orai1 in mouse BV2 cells assessed as induction of store-operated calcium entry by measuring increase in slope at 0.3 to 10 uM preincubated for 30 mins followed by tBhQ-mediated Ca2+ depletion and Ca2+ re-addition to extracellular solution measured for 600 secs by Fluo-4 AM-based fluorometric assay relative to control. It is filed as cell-based.

The subject of assay [2] is Jurkat. Kind of assay: Induction of store-operated calcium entry in human Jurkat cells assessed as induction of store-operated calcium entry by measuring increase in AUC of calcium entry at 0.3 to 10 uM preincubated for 30 mins followed by tBhQ-mediated Ca2+ depletion and Ca2+ re-addition to extracellular solution measured for 600 secs by Fluo-4 AM-based fluorometric assay relative to control. It is filed as cell-based.

Assay [3] deals with voltage-gated calcium channel (Mus musculus). Kind of assay: Antagonist activity at voltage-gated calcium channels in C57/BL6 mouse cerebellar granule cells assessed as inhibition of KCl-induced voltage dependent calcium entry at 10 uM by fura-2-based assay.
In assay [4] the target is ORAI1/STIM1 (Homo sapiens) (UniProt Q96D31+Q13586). The assay is described as follows: Modulation of Orai1/STIM1 (unknown origin) expressed in HEK cells assessed as potentiation of store-operated calcium currents in presence of 20 mM BAPTA by patch clamp assay relative to control. It is filed as cell-based. The method, boiled down: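 Whole-cell ISOC recorded in Hek cells stably overexpressing Orai1 and transiently expressing STIM1; internal solution strongly buffered with 20 mM BAPTA; compound at 10 μM versus untreated control.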
ORAI1/STIM1 (Homo sapiens), sequence (Q13586 23-685 partner limits assumed): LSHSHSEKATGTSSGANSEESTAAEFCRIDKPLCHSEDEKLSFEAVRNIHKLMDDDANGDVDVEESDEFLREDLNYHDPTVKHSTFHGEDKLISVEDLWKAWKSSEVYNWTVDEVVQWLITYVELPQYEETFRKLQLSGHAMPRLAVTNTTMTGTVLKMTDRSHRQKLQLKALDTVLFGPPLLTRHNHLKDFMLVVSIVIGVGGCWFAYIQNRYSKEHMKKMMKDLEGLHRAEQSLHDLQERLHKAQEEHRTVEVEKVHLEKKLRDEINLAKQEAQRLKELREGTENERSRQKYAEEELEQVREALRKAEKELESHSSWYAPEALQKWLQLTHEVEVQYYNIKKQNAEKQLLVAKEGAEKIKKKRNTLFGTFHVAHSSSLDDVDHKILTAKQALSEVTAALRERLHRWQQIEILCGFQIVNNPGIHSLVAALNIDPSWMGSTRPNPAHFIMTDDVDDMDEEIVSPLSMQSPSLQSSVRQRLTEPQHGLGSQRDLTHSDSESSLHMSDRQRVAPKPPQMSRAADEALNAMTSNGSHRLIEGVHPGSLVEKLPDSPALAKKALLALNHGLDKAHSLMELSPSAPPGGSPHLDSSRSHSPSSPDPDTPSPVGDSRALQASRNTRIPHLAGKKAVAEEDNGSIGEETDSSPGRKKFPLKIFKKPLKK
ORAI1/STIM1 (Homo sapiens), sequence (Q96D31 whole entry): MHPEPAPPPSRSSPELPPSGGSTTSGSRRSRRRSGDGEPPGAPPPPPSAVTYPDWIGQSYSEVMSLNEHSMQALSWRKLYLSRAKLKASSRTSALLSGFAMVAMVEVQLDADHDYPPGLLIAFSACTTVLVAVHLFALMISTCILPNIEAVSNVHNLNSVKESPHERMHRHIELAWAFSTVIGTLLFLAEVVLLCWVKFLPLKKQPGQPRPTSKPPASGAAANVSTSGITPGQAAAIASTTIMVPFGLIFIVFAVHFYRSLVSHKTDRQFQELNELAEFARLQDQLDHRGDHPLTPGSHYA

In assay [5] the target is Calcium release-activated calcium channel protein 1 (Mus musculus) (UniProt Q8BWG9). Kind of assay: Modulation of Orai1 in Stim1-/1 and Stim2-/- MEF cells assessed as induction of store-operated calcium entry by measuring residual activity at 10 uM preincubated for 30 mins followed by tBhQ-mediated Ca2+ depletion and Ca2+ re-addition to extracellular solution measured for 600 secs by Fluo-4 AM-based fluorometric assay relative to control. Type of assay: cell-based.
Calcium release-activated calcium channel protein 1 (Mus musculus), sequence (Q8BWG9 whole entry): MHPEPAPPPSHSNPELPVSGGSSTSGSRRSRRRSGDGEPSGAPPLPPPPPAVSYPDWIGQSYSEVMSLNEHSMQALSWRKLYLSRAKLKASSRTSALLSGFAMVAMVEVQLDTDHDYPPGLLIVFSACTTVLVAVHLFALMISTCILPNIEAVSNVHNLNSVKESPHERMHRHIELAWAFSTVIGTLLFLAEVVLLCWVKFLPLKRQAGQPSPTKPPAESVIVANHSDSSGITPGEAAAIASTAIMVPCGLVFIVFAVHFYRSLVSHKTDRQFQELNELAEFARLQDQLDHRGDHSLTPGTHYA

In assay [6] the target is Short transient receptor potential channel 1 & 3/Stromal interaction molecule 1/Calcium release-activated calcium channel protein 1 (Homo sapiens) (UniProt Q96D31+Q13507+Q13586+P48995). The assay is described as follows: Modulation of TRPC1/TRPC3/STIM1/Orai1 in HEK cells assessed as induction of store-operated calcium entry by measuring increase in slope at 0.3 to 10 uM preincubated for 30 mins followed by tBhQ-mediated Ca2+ depletion and Ca2+ re-addition to extracellular solution measured for 600 secs by Fluo-4 AM-based fluorometric assay relative to control. Type of assay: cell-based.
Short transient receptor potential channel 1 & 3/Stromal interaction molecule 1/Calcium release-activated calcium channel protein 1 (Homo sapiens), sequence (P48995 whole entry partner): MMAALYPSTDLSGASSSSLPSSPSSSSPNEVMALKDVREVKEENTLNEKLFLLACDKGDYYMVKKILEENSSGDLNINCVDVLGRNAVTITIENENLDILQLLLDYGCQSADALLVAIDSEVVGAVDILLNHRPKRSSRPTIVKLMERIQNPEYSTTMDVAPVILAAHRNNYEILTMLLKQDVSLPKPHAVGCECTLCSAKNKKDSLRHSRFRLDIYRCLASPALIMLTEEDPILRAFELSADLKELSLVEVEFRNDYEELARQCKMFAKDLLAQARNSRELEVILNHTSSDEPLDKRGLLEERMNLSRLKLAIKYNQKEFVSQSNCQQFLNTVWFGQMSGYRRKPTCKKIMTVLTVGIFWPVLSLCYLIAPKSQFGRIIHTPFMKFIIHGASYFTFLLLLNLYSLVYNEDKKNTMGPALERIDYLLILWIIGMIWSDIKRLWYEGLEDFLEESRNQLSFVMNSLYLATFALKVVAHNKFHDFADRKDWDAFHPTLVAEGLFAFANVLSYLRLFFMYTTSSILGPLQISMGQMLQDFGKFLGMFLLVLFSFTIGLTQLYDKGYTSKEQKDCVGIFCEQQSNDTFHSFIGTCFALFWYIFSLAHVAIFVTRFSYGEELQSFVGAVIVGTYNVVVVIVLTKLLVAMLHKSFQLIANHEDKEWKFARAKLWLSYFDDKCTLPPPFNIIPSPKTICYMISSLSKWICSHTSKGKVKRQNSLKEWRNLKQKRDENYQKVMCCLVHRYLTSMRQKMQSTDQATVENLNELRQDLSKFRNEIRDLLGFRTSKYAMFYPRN
Short transient receptor potential channel 1 & 3/Stromal interaction molecule 1/Calcium release-activated calcium channel protein 1 (Homo sapiens), sequence (Q13507 whole entry partner): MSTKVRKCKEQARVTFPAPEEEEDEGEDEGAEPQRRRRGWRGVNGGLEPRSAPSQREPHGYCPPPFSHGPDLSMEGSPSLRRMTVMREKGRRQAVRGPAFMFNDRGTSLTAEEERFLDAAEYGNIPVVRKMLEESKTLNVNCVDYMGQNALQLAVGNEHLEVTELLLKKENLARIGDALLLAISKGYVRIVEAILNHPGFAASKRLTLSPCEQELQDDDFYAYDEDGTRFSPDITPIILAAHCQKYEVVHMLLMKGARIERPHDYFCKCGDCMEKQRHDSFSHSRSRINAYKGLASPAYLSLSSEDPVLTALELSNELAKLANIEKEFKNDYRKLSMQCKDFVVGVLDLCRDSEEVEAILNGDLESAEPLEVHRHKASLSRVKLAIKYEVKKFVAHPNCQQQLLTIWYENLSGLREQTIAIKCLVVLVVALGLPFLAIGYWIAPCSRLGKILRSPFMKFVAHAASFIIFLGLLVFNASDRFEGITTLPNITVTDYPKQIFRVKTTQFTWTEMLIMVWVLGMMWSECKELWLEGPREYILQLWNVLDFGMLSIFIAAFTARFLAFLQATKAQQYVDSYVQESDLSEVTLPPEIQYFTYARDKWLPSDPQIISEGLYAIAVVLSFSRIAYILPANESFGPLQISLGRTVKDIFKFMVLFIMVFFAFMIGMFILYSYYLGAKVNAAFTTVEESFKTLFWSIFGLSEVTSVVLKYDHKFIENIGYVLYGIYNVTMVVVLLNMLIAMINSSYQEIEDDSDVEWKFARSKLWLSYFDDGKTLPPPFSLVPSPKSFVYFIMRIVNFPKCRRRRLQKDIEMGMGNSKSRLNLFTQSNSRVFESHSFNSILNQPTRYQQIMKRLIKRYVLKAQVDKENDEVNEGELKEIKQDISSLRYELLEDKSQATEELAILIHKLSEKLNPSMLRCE
Short transient receptor potential channel 1 & 3/Stromal interaction molecule 1/Calcium release-activated calcium channel protein 1 (Homo sapiens), sequence (Q13586 23-685 partner limits assumed): as the sequence (Q13586 23-685 partner limits assumed) above
Short transient receptor potential channel 1 & 3/Stromal interaction molecule 1/Calcium release-activated calcium channel protein 1 (Homo sapiens), sequence (Q96D31 whole entry): as the sequence (Q96D31 whole entry) above

Structures are written as SMILES. Active and inactive are the calls of the source. The calls are words filed in the database; no cut-off is given here.

On to `O=C(O)c1ccc(-c2cn(-c3ccc(-n4nc(C(F)(F)F)cc4C(F)(F)F)cc3)nn2)cc1`, for which the outcome in assay [1], in assay [2], in assay [4], in assay [5] and in assay [6] was Active. The inhibition entry in assay [3] was “inactive”.

Source of the values: ChEMBL document CHEMBL4152384, “Pyrtriazoles, a Novel Class of Store-Operated Calcium Entry Modulators: Discovery, Biological Profiling, and in Vivo Proof-of-Concept Efficacy in Acute Pancreatitis” (J Med Chem, 2018).
